Screening data from PubChem.
Compounds with a hit are over-represented: about 2% of the library has one in this group of screens.
MBD2 DNA inh = inhibitors of MBD2 binding to methylated DNA, primary screen, biochemical, TR-FRET, DNA-binding domain, human | MBD2 binding to methylated oligonucleotide | inhibition, % at 4.4 µM | 0.31% of 370,000 active | AID 686964, 2013; in the data active = inhibition above about 13%
TDP2 absorb = human TDP2 enzyme inhibitors, primary screen, biochemical, epi absorbance, recombinant enzyme | inhibition, % at 12.8 µM | 0.34% of 370,000 active | T5PNP hydrolysis, p-nitrophenol absorbance 415 nm | Tyrosyl-DNA phosphodiesterase 2 (Homo sapiens), O95551;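 active = inhibition above the mean of all tested compounds plus 3 SD, set per campaign, cut at about 25% in these data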;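 note: 0% = DMSO with enzyme and 100% = buffer with substrate but no TDP2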
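Incubation: 2 h at 37 °C; Test system: recombinant human TDP2; Quantity: enzyme 120 nM; Read-out basis: percent inhibition; Medium: 50 mM Tris-HCl pH 7.5 with Mg2+, KCl, DTT, BSA; Repeats: single replicate; Compound: 12.8 µM single point, 1% DMSO; Signal: epi absorbance; Reagent: 5 mM T5PNP chromogenic substrate; Benchmarks: no-enzyme high, DMSO-plus-enzyme low.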
UHRF1 MBD2 ctr = UHRF1 methylated DNA binding inhibitors, primary screen, counter-screen for MBD2 inhibitor project, biochemical, TR-FRET, human UHRF1, single concentration | UHRF1 binding to methylated oligo | 0.75% of 370,000 active | E3 ubiquitin-protein ligase UHRF1 (Homo sapiens), Q96T88 | AID 687016, 2013 | inhibition, % at 4.4 µM; in the data active = inhibition above about 21%;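 note: UHRF1 SRA domain binding a hemimethylated CpG hairpin DNA probe; 0% = median of test compound wells and 100% = reference inhibitor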
Target sequence (Q96T88 whole entry, looked up, the tested form may be a part): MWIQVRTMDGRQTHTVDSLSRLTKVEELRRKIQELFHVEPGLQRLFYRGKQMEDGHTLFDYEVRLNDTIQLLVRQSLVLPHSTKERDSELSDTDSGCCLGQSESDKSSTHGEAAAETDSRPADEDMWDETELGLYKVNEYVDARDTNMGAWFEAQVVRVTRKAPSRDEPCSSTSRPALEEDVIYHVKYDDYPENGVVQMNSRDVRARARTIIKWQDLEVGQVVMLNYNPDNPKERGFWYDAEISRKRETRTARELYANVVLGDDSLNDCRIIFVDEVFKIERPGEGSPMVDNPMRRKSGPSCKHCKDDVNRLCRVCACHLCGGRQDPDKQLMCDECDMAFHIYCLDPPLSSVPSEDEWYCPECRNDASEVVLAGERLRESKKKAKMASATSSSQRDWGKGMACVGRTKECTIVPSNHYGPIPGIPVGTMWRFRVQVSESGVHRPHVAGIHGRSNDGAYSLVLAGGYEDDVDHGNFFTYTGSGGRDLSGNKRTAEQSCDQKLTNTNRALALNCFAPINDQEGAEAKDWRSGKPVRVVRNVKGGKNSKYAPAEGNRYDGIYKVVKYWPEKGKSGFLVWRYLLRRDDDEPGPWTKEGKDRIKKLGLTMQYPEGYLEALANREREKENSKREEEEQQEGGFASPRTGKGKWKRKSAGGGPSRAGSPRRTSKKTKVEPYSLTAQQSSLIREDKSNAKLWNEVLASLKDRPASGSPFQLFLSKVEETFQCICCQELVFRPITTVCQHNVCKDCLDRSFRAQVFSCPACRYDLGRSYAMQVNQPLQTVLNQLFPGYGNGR
ARFGAP1 inh = inhibitors of rat ARFGAP1 GAP activity, primary screen, biochemical, fluorescence polarization, GDP tracer; 0.26% of 360,000 active; AID 651572, 2012; inhibition, % at 16.5 µM; Arfgap1-stimulated ARF1 GTP hydrolysis, GDP FP detection; ADP-ribosylation factor GTPase-activating protein 1 (Rattus norvegicus), Q62848;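 active = inhibition above a per-plate limit, mean inhibition of low control wells plus 3 SD, cut at about 25% in these data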;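 note: 0% = DMSO wells with enzyme and 100% = wells lacking Arfgap1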
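Assay system: purified rat His6-Arfgap1 residues 1-136 (GAP domain); Reagent: human Δ17 ARF1 bound to GTP; Dosing: 16.5 µM single point, 1.26% DMSO; Times: GTP hydrolysis reaction 2 h at 25 °C; Signal: FP, GDP Alexa 633 tracer displaced from anti-GDP antibody, 620/688 nm; Measure: % inhibition from polarization.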
LEDGF integ inh = blockers of LEDGF/p75-dependent integrase strand transfer – biochemical, TR-FRET, high throughput, primary screen; 0.64% of 370,000 active; TR-FRET IN-LEDGF/p75 DNA integration, Eu/Cy5; HIV-1 integrase (with human LEDGF/p75); inhibition, % at 3.7 µM;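 active = inhibition above the screen-wide mean plus 3 SD, cut at about 13% in these data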;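 note: signal is the Cy5 over europium emission ratio at 671 and 618 nm; 0% = plate median of compound wells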
ASAP1 GAP inh = inhibitors of human ASAP1 ArfGAP activity, primary screen, biochemical, fluorescence polarization; 0.19% of 360,000 active; Arf-GAP with SH3 domain, ANK repeat and PH domain-containing protein 1 (Homo sapiens), …; inhibition, % at 16.5 µM; ASAP1-stimulated ARF1 GTP hydrolysis, GDP FP detection;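 note: 0% = vehicle with enzyme and substrate and 100% = no enzyme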
TDP2 inh conf = human TDP2 enzyme inhibitors, retest, confirmation, biochemical, epi absorbance, recombinant enzyme; shares compounds with TDP2 absorb; absorbance read-out; inhibition, % at 12.8 µM; 22% of 1,100 active;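 note: 0% = vehicle with enzyme and 100% = no enzyme buffer only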
An asterisk follows results filed as active; / = not tested or not shown. Cut-off read from the data, not from the text of the source, unless noted: active = inhibition above about 25%; inactive = the rest.

SMILES | MBD2 DNA inh | TDP2 absorb | UHRF1 MBD2 ctr | ARFGAP1 inh | LEDGF integ inh | ASAP1 GAP inh | TDP2 inh conf
c1coc(-c2nnc3n2N=C(c2ccc4c(c2)OCO4)CS3)c1 | -5 | 7 | -9 | / | 2 | / | /
O=C(N[C@@H](Cc1ccccc1)c1nc2ccccc2[nH]1)c1ccc([N+](=O)[O-])cc1 | 7 | 25* | 18 | 18 | 3 | 2 | 5
Cc1ccc(-n2nc(C)c3c2OC(N)=C(C#N)C3c2ccc(F)cc2)cc1 (centres undefined) | 0 | 49* | -5 | -6 | -1 | 8 | 0
O=C(Cn1nnc(-c2ccc(N3CCOCC3)cc2)n1)c1ccccc1 | 1 | -2 | 1 | / | -2 | / | /
S=C(Nc1ccc(Cl)cc1)Nc1cccc2cnccc12 | -7 | 35* | 15 | 6 | 4 | 11 | 31*
Cc1ccccc1-n1ncc2c1CC(C)(C)CC2NC(=O)CCn1cncn1 (centres undefined) | 4 | 82* | -2 | 3 | 2 | 1 | 5
O=C(CSc1nnc(-c2cccs2)o1)c1ccc2c(c1)OCO2 | -7 | 5 | -3 | / | 1 | / | /
O=C(CN(CCc1ccccc1)S(=O)(=O)c1ccccc1)N1CCOCC1 | -4 | 1 | 1 | / | 1 | / | /
COc1ccc(-n2c(C)c(C)c3c(NCCN(C)C)ncnc32)cc1 | 2 | -1 | 6 | 5 | 6 | -6 | /
CC1(c2nnnn2Cc2ccccc2)CCCC(=O)N1Cc1cccs1 (centres undefined) | -1 | 1 | 3 | / | 2 | / | /
COc1ccc(Nc2nc3ccccc3n3cnnc23)cc1Cl | 2 | 26* | -5 | 1 | 1 | 13 | -4
CN(Cc1ccccc1F)C(=O)C1C2C=CC3(CN(Cc4ccccc4)C(=O)C13)O2 (centres undefined) | -1 | 8 | 3 | / | -2 | / | /
CCCC(=O)Nc1cc(OC)c(NC(=S)Nc2ccc(CC)cc2)cc1OC | -7 | 26* | -2 | -18 | 4 | -8 | 4
CCOC(=O)C1CCN(CC(=O)Nc2c(C(=O)OC)[nH]c3ccccc23)CC1 | 5 | 1 | 1 | 19 | -1 | 10 | /
C=CCN1C(=O)[C@@H](CC(=O)N2CCC(c3ccccc3)CC2)[C@]2(C(=O)OC)CCCCC=C12 | 2 | 2 | -2 | / | 2 | / | /
CC(NCc1ccco1)C(=O)N1CCN(Cc2ccccc2F)CC1 (centres undefined) | 2 | -2 | 2 | / | -6 | / | /
NS(=O)(=O)c1ccc(NC(=O)/C=C/c2ccco2)cc1 | 4 | 32* | 6 | 7 | 4 | -2 | 6
CC1(C)CC(=O)C2=C(C1)OC(N)=C(C#N)C2c1ccccc1 (centres undefined) | 1 | 68* | 0 | 2 | -1 | 9 | 3
COC(=O)C1=CN(Cc2ccccc2)C=C(C(=O)OC)C1c1ccc(OC)c(OC)c1 | 3 | 26* | -4 | 5 | -1 | 5 | 5
Fc1ccccc1-c1n[nH]c(=S)n1N=Cc1ccc(-c2ccccc2)cc1 | 1 | -3 | 2 | / | 0 | / | /
Cc1nn(-c2cccc(Cl)c2)c2c1C(c1cccnc1)C(C#N)=C(N)O2 (centres undefined) | -3 | 60* | 12 | 12 | 2 | -3 | 7
COc1ccc2c(c1)C[C@@H]1CC(C)(C)CN1S2(=O)=O | 0 | 1 | 0 | / | -3 | / | /
O=C1C2(CCCC13COC(c1ccc(O)cc1)OC3)COC(c1ccc(O)cc1)OC2 (centres undefined) | 6 | 25* | 12 | -4 | 0 | -6 | 3
O=C(c1cc(-c2ccc(Cl)cc2)nc2ccccc12)N1CCN(c2ncccn2)CC1 | -1 | 8 | 1 | / | -2 | / | /
O=C(OC12CCCN(C1)/C(=C/c1ccccc1)C2)c1ccc(F)cc1 (centres undefined) | 0 | -9 | 3 | / | -4 | / | /
SMILES | MBD2 DNA inh | TDP2 absorb | UHRF1 MBD2 ctr | ARFGAP1 inh | LEDGF integ inh | ASAP1 GAP inh | TDP2 inh conf
COc1cc(C2C(C#N)=C(N)Oc3n[nH]c(-c4cccnc4)c32)cc(Br)c1O (centres undefined) | -8 | 31* | -6 | 4 | 7 | 2 | -4
CCOC(=O)CC[C@@]1(C(=O)OCC)C[C@@H](CC(=O)NCc2ccc(C)o2)C(=O)N2CCCC=C21 | 4 | 2 | 0 | / | -3 | / | /
N#Cc1ccc(OC[C@@H](O)CN2CCC(C(O)(c3ccccc3)c3ccccc3)CC2)cc1 | -2 | 6 | 2 | / | -1 | / | /
Cc1ccccc1CN1CCN(C(=O)c2ccco2)CC1 | 2 | 28* | -1 | 4 | 1 | 3 | 6
O=C1C=CC(=O)N1c1ccccc1N1C(=O)C=CC1=O | 3 | 7 | 0 | -7 | 8 | 5 | /
Cc1cc(C)c(S(=O)(=O)/N=C2\C=C(NS(=O)(=O)c3ccccc3)C(=O)c3ccccc32)c(C)c1 | 1 | -8 | 2 | -7 | -1 | 24 | /
CC(=O)c1c(C)oc2c1cc(NS(=O)(=O)c1ccc(C(=O)O)cc1)c1ccccc12 | -2 | 29* | -2 | -6 | -2 | 0 | 3
COC(=O)[C@]12C[C@H](CC(=O)NCC3CCCCC3)C(=O)N(Cc3ccco3)C1=C[C@H](C(C)(C)C)O[C@@H]2C | 1 | -4 | 1 | / | -1 | / | /
COc1cc(/C=C/C(=O)OCC(=O)Nc2cc(C)on2)ccc1OCC#N | -5 | 26* | -2 | 3 | 2 | -7 | -8
COC[C@@H]1CCCN1c1cccc2c1S(=O)(=O)N(C1CC1)CC[C@@H](C)O2 | 4 | 3 | -3 | / | -3 | / | /
Nc1ccc2c(c1)C(=O)C(=O)c1ccccc1-2 | 5 | 98* | -15 | -16 | -19 | -17 | 87*
